Experimental data reported in ChEMBL document CHEMBL4400583, “Camporidines A and B: Antimetastatic and Anti-inflammatory Polyketide Alkaloids from a Gut Bacterium of Camponotus kiusiuensis” (J Nat Prod, 2019).
≈ marks a conversion by molar mass, not a printed value. Calls of active or inactive are those of the source. The rule behind the calls is not given here.

Columns and labels:
RAW264.7 [1] = assay: Cytotoxicity against LPS-induced mouse RAW264.7 cells assessed as reduction in cell viability up to 80 uM by MTT assay; assay type: cell-based
In short: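 Viability of mouse macrophages after co-exposure to LPS and compound, measured by MTT assay. This was run alongside the LPS-induced NO suppression assay to check for cytotoxicity.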

MCF-10A = assay: Antiproliferative activity against human MCF10A cells after 72 hrs by SRB assay; assay type: cell-based
MDA-MB-231 [2] = assay: Antiinvasive activity against human MDA-MB-231 cells at 40 uM after 48 hrs by crystal violet staining based microscopic method relative to control; assay type: functional
In short: (§1)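 Cell invasion assay with MDA-MB-231 human breast cancer cells exposed to 20 or 40 μM compound, sunitinib as positive control. Invasion decrease is relative to untreated control, given as mean ± SD of n = 3, with significance versus control.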

MDA-MB-231 [3] = assay: Antiinvasive activity against human MDA-MB-231 cells at 20 uM after 48 hrs by crystal violet staining based microscopic method relative to control; assay type: functional; in short: as §1
MDA-MB-231 [4] = assay: Antimigratory activity against human MDA-MB-231 cells at 40 uM after 48 hrs by wound healing assay relative to control; assay type: functional
In short: (§2)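 Wound healing (scratch) assay on MDA-MB-231 human breast cancer cells, compound at 20 and 40 μM, sunitinib as positive control. Migration was expressed relative to untreated control as mean ± SD (n = 3), with significance versus control.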

Trichophyton rubrum = assay: Antifungal activity against Trichophyton rubrum; assay type: functional
[5] = tested on: Trichophyton mentagrophytes; assay: Antifungal activity against Trichophyton mentagrophytes; assay type: functional
MDA-MB-231 [6] = assay: Antimigratory activity against human MDA-MB-231 cells at 20 uM after 48 hrs by wound healing assay relative to control; assay type: functional; in short: as §2
A549 = assay: Antiproliferative activity against human A549 cells after 72 hrs by SRB assay; assay type: functional, cell-based
Aspergillus fumigatus = assay: Antifungal activity against Aspergillus fumigatus; assay type: functional
HCT-116 = assay: Antiproliferative activity against human HCT116 cells after 72 hrs by SRB assay; assay type: functional, cell-based
Escherichia coli = assay: Antibacterial activity against Escherichia coli; assay type: functional
Staphylococcus aureus = assay: Antibacterial activity against Staphylococcus aureus; assay type: functional
Homo sapiens = species: Homo sapiens; assay: Antiproliferative activity against human SNU538 cells after 72 hrs by SRB assay; assay type: functional, cell-based
Enterococcus faecium = assay: Antibacterial activity against Enterococcus faecium; assay type: functional
Enterococcus faecalis = assay: Antibacterial activity against Enterococcus faecalis; assay type: functional
RAW264.7 [7] = assay: Antiinflammatory activity in mouse RAW264.7 cells assessed as inhibition of LPS-induced nitric oxide production preincubated for 1 hr followed by LPS addition and measured on next day by Griess reagent based assay; assay type: functional, cell-based
In short: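 Mouse macrophages treated with compound, then stimulated with LPS to induce nitric oxide production (iNOS assay). NO suppression was read against LPS-only cells and expressed as IC50. 2-Amino-5,6-dihydro-6-methyl-4H-1,3-thiazine (AMT) was the positive control.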

Klebsiella pneumoniae = assay: Antibacterial activity against Klebsiella pneumoniae; assay type: functional
SK-HEP1 = assay: Antiproliferative activity against human SKHEP1 cells after 72 hrs by SRB assay; assay type: functional, cell-based
MDA-MB-231 [8] = assay: Antiproliferative activity against human MDA-MB-231 cells after 72 hrs by SRB assay; assay type: functional, cell-based
Candida albicans = assay: Antifungal activity against Candida albicans; assay type: functional
Salmonella enterica = assay: Antibacterial activity against Salmonella enterica; assay type: functional
MDA-MB-231 [9] = assay: Antimigratory activity against human MDA-MB-231 cells after 48 hrs by wound healing assay; assay type: functional, cell-based; in short: as §2

| Compound | Activity (RAW264.7 [1]) | Activity (MCF-10A) | Activity (MDA-MB-231 [2]) | Activity (MDA-MB-231 [3]) | Activity (MDA-MB-231 [4]) | MIC (Trichophyton rubrum) [µM] | MIC [5] [µM] | Activity (MDA-MB-231 [6]) | Activity (A549) | MIC (Aspergillus fumigatus) [µM] | Activity (HCT-116) | MIC (Escherichia coli) [µM] | MIC (Staphylococcus aureus) [µM] | Activity (Homo sapiens) | MIC (Enterococcus faecium) [µM] | MIC (Enterococcus faecalis) [µM] | IC50 (RAW264.7 [7]) [µM] | MIC (Klebsiella pneumoniae) [µM] | Activity (SK-HEP1) | Activity (MDA-MB-231 [8]) | also measured |
| --- | --- | --- | --- | --- | --- | --- | --- | --- | --- | --- | --- | --- | --- | --- | --- | --- | --- | --- | --- | --- | --- |
| CCCCCC[C@H]1CN(O)[C@H]2C=C/C(=C\C=C\C(=O)O)[C@]23O[C@H]13 | Non-Toxic | Non-Toxic | inactive | inactive | inactive | > 128 | > 128 | inactive | inactive | > 128 | inactive | 64 (≈ 20.4 µg/mL) | 64 (≈ 20.4 µg/mL) | inactive | 64 (≈ 20.4 µg/mL) | 64 (≈ 20.4 µg/mL) | 83 | 64 (≈ 20.4 µg/mL) | inactive | inactive | MIC (Candida albicans): > 128 µM; MIC (Salmonella enterica): 64 µM (≈ 20.4 µg/mL) |
| CCCCCC[C@H]1CN[C@H]2C=C/C(=C\C=C\C(=O)O)[C@]23O[C@H]13 | Non-Toxic | Non-Toxic | 36% | 20% | 73% | > 128 | > 128 | 50% | inactive | > 128 | inactive | 64 (≈ 19.4 µg/mL) | 64 (≈ 19.4 µg/mL) | inactive | 64 (≈ 19.4 µg/mL) | 64 (≈ 19.4 µg/mL) | 16.9 | 64 (≈ 19.4 µg/mL) | inactive | inactive | MIC (Candida albicans): > 128 µM; MIC (Salmonella enterica): 64 µM (≈ 19.4 µg/mL); Activity (MDA-MB-231 [9]): Dose-dependent effect |
